# Calls of active or inactive are those of the source. The rule behind the calls is not given here.
# Key:
# [1] = organism: Homo sapiens; assay: Binding affinity to 18 bp double-stranded DNA (unknown origin) assessed as DNA stabilization by fluorescence melting assay
# How it was run: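 Fluorescence melting in a real-time PCR cycler (excitation 488 nm, emission 520 nm). The HTS target carried 5′-Dabcyl and 3′-fluorescein; the 18 bp duplex was also a target. Mixtures held 0.25 μM DNA plus ligand in 10 mM LiOH, 50 mM KCl, pH 7.4 (H3PO4). Samples were denatured at 95 °C for 5 min, cooled to 30 °C at 0.5 °C/min, then heated to 90 °C and recooled at 0.2 °C/min. Tm came from the first derivative, ≥3 repeats.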
# [2] = organism: Homo sapiens; assay: Binding affinity to G-quadruplex folded telomeric sequence Tel22 DNA (unknown origin) assessed as DNA stabilization at 8 uM by circular dichroism spectral analysis
# [3] = organism: Homo sapiens; assay: Stabilization of single-stranded DNA 5'-GGATGTGAGTGTGAGTGTGAGG-3' (unknown origin) assessed as DNA modifications at 20 to 50 uM measured 20 mins post UV irradiation by PAGE analysis
# How it was run: (§1)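 Tel22 or single-stranded 22-mer 5′-32P end-labelled with T4 kinase; 1 μM DNA in 10 mM Tris, 50 mM KCl, pH 7.5 with increasing ligand, irradiated at 308 nm for variable time (or ligand pre-irradiated 30 min, or non-irradiated); products run on 20% polyacrylamide/7 M urea in 1× TBE, quantified by phosphorimaging.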
# [4] = Stability of the compound assessed as retention time after 25 mins of UV irradiation; assay type: physicochemical
# How it was run: (§2)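 30 μM ligand in 10 mM Tris-HCl, 50 mM KCl, pH 7.5 irradiated at 308 nm (0.022 J/min), 25 °C, for increasing times; analysed by LC on C18 (water/acetonitrile 4–80% gradient with 0.1% formic acid over 20 min, 0.02 mL/min) with positive-mode ESI-MS, m/z 100–2500.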
# [5] = Stability of the compound assessed as retention time after 3 mins of UV irradiation; assay type: physicochemical; settings: 0.05 h; how it was run: as §2
# [6] = system: DNA; assay: Binding affinity to calf thymus DNA assessed as DNA stabilization at 8 uM by circular dichroism spectral analysis; settings: Bos taurus
# [7] = organism: Homo sapiens; assay: Stabilization of double-stranded DNA (unknown origin) assessed as DNA modifications at 20 to 50 uM measured 20 mins post UV irradiation by PAGE analysis
# [8] = Stability of the compound assessed as retention time after 100 mins of UV irradiation; assay type: physicochemical
# How it was run: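 Ligand (30 μM) in 10 mM Tris-HCl, 50 mM KCl, pH 7.5 was irradiated at 308 nm (0.022 J/min) at 25 °C for increasing times. Samples ran on C18 HPLC at 0.02 mL/min with a water/acetonitrile gradient (0.1% formic acid) of 4–80% over 20 min. Detection was positive-mode ESI-MS (4.5 kV, m/z 100–2500).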
# [9] = organism: Homo sapiens; assay: Stabilization of G-quadruplex folded telomeric sequence Tel22 DNA (unknown origin) assessed as DNA modifications at 20 to 50 uM measured 20 mins post UV irradiation by PAGE analysis; how it was run: as §1
# [10] = organism: Homo sapiens; assay: Binding affinity to G-quadruplex folded telomeric sequence Tel22 DNA (unknown origin) assessed as DNA stabilization measured 25 mins post UV irradiation by circular dichroism spectral analysis
# [11] = organism: Homo sapiens; assay: Binding affinity to G-quadruplex folded telomeric sequence Tel22 DNA (unknown origin) assessed as DNA stabilization at 8 uM by circular dichroism spectral analysis relative to control
# [12] = Stability of the compound assessed as retention time; assay type: physicochemical; how it was run: as §2
# [13] = organism: Homo sapiens; assay: Binding affinity to human telomeric sequence 5'-AGGGTTAGGGTTAGGGTTAGGGT-3' assessed as change in melting temperature at 10 uM by fluorescence melting assay
# [14] = organism: Homo sapiens; assay: Binding affinity to human telomeric sequence 5'-AGGGTTAGGGTTAGGGTTAGGGT-3' assessed as thermal stability by fluorescence melting assay relative to control
# How it was run: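 Fluorescence melting on a LightCycler (ex 488, em 520 nm); 0.25 μM 5′-Dabcyl/3′-fluorescein HTS oligo in 10 mM LiOH, 50 mM KCl, pH 7.4 (H3PO4); ligand 0.5–10 μM; denatured 95 °C 5 min, cooled to 30 °C, melted 0.2 °C/min to 90 °C; Tm from first derivative; ≥3 repeats.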
smiles,measurement,setting,value
Cc1c(CCC(=O)N2CCN(C)CC2)c(=O)oc2cc3occ(-c4ccccc4)c3cc12,Activity,[1],inactive
Cc1c(CCC(=O)NCCCn2ccnc2)c(=O)oc2cc3occ(-c4ccc(F)cc4)c3cc12,Activity,[1],inactive
Cc1c(CC(=O)N(C)C2CCN(C)CC2)c(=O)oc2c(C)c3occ(-c4ccccc4)c3cc12,Activity,[2],inactive
same,Activity,[3],Active
same,Retention_time,[4],16.6 min
same,Activity,[1],inactive
same,Retention_time,[5],16.6 min
same,Activity,[6],inactive
same,Activity,[7],Active
same,Retention_time,[8],16.6 min
same,Activity,[9],Active
same,Activity,[10],inactive
same,Activity,[11],inactive
same,Retention_time,[12],17 min
CN(C)c1ccc(Nc2c3ccc(NC(=O)CCN4CCCC4)cc3nc3cc(NC(=O)CCN4CCCC4)ccc23)cc1,deltaTm,[13],32 °C
Cc1cc2c3c([n+](C)c4ccc(F)cc4c3c1)-c1cc(F)ccc1N2C,deltaTm,[13],30 °C
COc1ccc(-c2coc3cc4oc(=O)c(CC(=O)N5CCN(CCO)CC5)c(C)c4cc23)cc1,Activity,[1],inactive
Cc1c(CC(=O)N2CCN(C)CC2)c(=O)oc2cc3occ(-c4ccc(Cl)cc4)c3cc12,Activity,[2],inactive
same,Activity,[3],Active
same,Retention_time,[4],16.1 min
same,Activity,[1],inactive
same,Retention_time,[5],16.1 min
same,Activity,[6],inactive
same,Activity,[7],Active
same,Activity,[14],inactive
same,Activity,[9],Active
same,Activity,[10],inactive
same,Activity,[11],inactive
same,Retention_time,[12],17.2 min

# Reference: ChEMBL document CHEMBL2311519, “Identification and characterization of new DNA G-quadruplex binders selected by a combination of ligand and structure-based virtual screening approaches” (J Med Chem, 2013)
